Test results: ChEMBL document CHEMBL4251737, “Imidazo[2,1-b]benzothiazol Derivatives as Potential Allosteric Inhibitors of the Glucocorticoid Receptor” (ACS Med Chem Lett, 2018)
Values joined by “and” are separate entries in the source; they are usually repeats but may differ in a detail not shown here. Identical values can stand only once. Active and inactive are the calls of the source. The rule behind the calls is not given here.

Key:
[1] = molecular target: T1, Glucocorticoid receptor (Homo sapiens) (UniProt P04150); experiment: Transrepression of GCR (unknown origin) expressed in human fibrosarcoma cells assessed as inhibition of DEX-induced GCR activation at 0.1 uM after 6 hrs by luciferase reporter gene assay relative to DEX; values are per cent of control
T1 sequence (whole entry): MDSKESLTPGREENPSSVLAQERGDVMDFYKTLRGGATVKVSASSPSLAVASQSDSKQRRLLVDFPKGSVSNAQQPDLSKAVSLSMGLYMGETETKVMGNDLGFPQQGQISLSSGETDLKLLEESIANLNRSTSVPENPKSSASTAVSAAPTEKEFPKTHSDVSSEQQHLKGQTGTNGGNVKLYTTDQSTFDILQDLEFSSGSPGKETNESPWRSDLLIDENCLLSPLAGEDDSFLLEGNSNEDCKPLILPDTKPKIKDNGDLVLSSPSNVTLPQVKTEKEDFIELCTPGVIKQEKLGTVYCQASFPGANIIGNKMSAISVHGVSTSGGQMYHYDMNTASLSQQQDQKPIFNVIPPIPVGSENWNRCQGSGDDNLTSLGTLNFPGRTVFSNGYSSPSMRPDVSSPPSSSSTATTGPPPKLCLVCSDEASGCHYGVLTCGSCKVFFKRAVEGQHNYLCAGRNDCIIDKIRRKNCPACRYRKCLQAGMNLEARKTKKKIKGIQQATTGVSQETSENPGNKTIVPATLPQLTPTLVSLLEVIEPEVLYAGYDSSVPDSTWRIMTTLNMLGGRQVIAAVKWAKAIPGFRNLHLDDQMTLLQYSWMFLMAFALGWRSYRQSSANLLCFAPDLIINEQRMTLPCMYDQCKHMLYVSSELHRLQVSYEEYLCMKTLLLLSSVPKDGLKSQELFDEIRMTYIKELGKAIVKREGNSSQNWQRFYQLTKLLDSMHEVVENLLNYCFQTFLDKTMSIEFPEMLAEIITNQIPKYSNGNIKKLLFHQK

[2] = molecular target: T1, Glucocorticoid receptor (Homo sapiens); experiment: Transactivation of GCR (unknown origin) expressed in human fibrosarcoma cells at 0.1 uM after 6 hrs by luciferase reporter gene assay; assay type: cell-based
Outline: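 GCR luciferase reporter run with single compound at 0.1 µM to probe agonism; reference agonist DEX at 1 µM.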

HeLa [3] = experiment: Down regulation of GCRalpha expression in human HeLa cells at 2 uM after 24 hrs by Taqman-based real-time PCR analysis relative to control; assay type: functional, cell-based
Outline: (§1)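 GCR transcripts quantified in HeLa cells after 24 h treatment at 0.4 and 2 µM. Means ± SD of 3 independent experiments; compared by one-way ANOVA.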

HeLa [4] = experiment: Down regulation of GCRalpha expression in human HeLa cells at 0.4 uM after 24 hrs by Taqman-based real-time PCR analysis relative to control; assay type: functional
Outline: as §1

[5] = molecular target: T1, Glucocorticoid receptor (Homo sapiens); experiment: Transrepression of GCR in human HeLa cells assessed as down regulation of GILZ mRNA expression at 0.4 uM after 24 hrs by Taqman-based real-time PCR analysis; assay type: cell-based
Outline: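 GILZ expression measured in HeLa cells after 24 h treatment at 0.4 and 2 µM, relative to untreated cells.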

HeLa [6] = experiment: Cytotoxicity against human HeLa cells after 72 hrs by MTT assay; assay type: cell-based
Outline: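 HeLa cells exposed 72 h in complete medium to 0.4, 2, 10, 50 and 250 µM; viability read by MTT. Means ± SE of 3 independent experiments run in triplicate.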

[7] = molecular target: T1, Glucocorticoid receptor (Homo sapiens); experiment: Transrepression of GCR in human HeLa cells assessed as suppression of DEX-induced GILZ mRNA expression at 0.4 to 2 uM after 24 hrs by Taqman-based real-time PCR analysis; assay type: cell-based
Outline: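 HeLa cells treated 24 h with DEX alone (0.1 µM) or DEX plus compound; GILZ transcription measured. RU486 plus DEX served as competitive-antagonist control.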

[8] = Solubility of the compound in water; assay type: physicochemical; settings: buffer
[9] = molecular target: T1, Glucocorticoid receptor (Homo sapiens); experiment: Transrepression of GCR (unknown origin) expressed in human fibrosarcoma cells assessed as suppression of TNF-induced NFkappaB activity at 1 uM pretreated for 2 hrs followed by TNF addition after 4 hrs by luciferase reporter gene assay relative to control; assay type: cell-based
Outline: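 Cells pretreated 2 h with compound alone, then TNF added and combination treatment continued 4 h; NF-kB luciferase reporter activity measured.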

Row | residual activity [1] | Activity [2] | Activity [5] | SMILES | EC50 (HeLa [6]) | further results
1 | 25% | inactive |  | CCn1c2ccccc2n2cc(-c3ccc(C#N)cc3)nc12 |  | 
2 |  |  | Active | N#Cc1ccc(-c2cn3c4c(sc3n2)C(=O)CCC4)cc1 | 16 µM | Activity (HeLa [3]): inactive; Activity (HeLa [4]): Active
3 | 20% | inactive |  | Brc1ccc(-c2cn3c(n2)sc2ccccc23)cc1 |  | 
4 |  |  |  | NCc1ccc(-c2cn3c(n2)sc2ccccc23)cc1 [listing 1 of 2 here] | 3.6 µM | 
5 |  |  | Active | COC(=O)c1ccc(-c2cn3c4c(sc3n2)CCCC4)cc1 | 7.7 µM | Activity (HeLa [3]): inactive; Activity (HeLa [4]): Active
6 | 23% | inactive |  | Nc1ccc(-c2cn3c(n2)sc2ccccc23)cc1 |  | 
7 |  |  | Active | O=C(O)c1ccc(-c2cn3c4c(sc3n2)CCCC4)cc1 | 170 µM | Activity (HeLa [3]): inactive; Activity (HeLa [4]): 50%
8 | 30% | inactive |  | Cc1ccc(-c2cn3c(n2)sc2ccccc23)cc1 |  | 
9 | 34% | inactive |  | OCc1ccc(-c2cn3c(n2)sc2ccccc23)cc1 |  | 
10 |  | inactive | Active | NCc1ccc(-c2cn3c(n2)sc2ccccc23)cc1 [listing 2 of 2 here] |  | Activity [7]: inactive
11 |  |  |  | Cl.NCc1ccc(-c2cn3c(n2)sc2ccccc23)cc1 |  | solubility [8]: Soluble
12 | 18% | inactive | Active | N#Cc1ccc(-c2cn3c4c(sc3n2)CCCC4)cc1 | 1.7 µM | Activity [9]: 76%; Activity [7]: inactive
13 | 23% and 35% | inactive |  | Cl.NCc1ccc(-c2cn3c4c(sc3n2)CCCC4)cc1 |  | solubility [8]: Soluble
